Activity calls are given as the source filed them. The calls are words filed in the database; no cut-off is given here.
Experiments:
[1] = system: MDA-MB-468; experiment: Cytotoxicity against human MDA-MB-468 cells assessed as growth inhibition after 4 days by XTT assay; assay type: functional, cell-based; conditions: MDA-MB-468, 96 h
Procedure, shortened: (§1)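 Cells kept in low-glucose DMEM with 10% FBS and 1% penicillin-streptomycin, seeded in 96-well plates the day before treatment. Compound exposure lasted four days, and the XTT cell proliferation kit was read on day 6 after drug addition. Dose-response cytotoxicity was measured in triplicate sets.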

[2] = target: T1, DNA repair protein RAD51 homolog 1 (Homo sapiens) (UniProt Q06609); experiment: Inhibition of RAD51 in human HeLa cells expressing DR-GFP assessed as reduction of homologous recombination frequency at 10 to 20 uM after 24 hrs by I-SceI inducible gene conversion assay; assay type: cell-based
T1 sequence (whole entry): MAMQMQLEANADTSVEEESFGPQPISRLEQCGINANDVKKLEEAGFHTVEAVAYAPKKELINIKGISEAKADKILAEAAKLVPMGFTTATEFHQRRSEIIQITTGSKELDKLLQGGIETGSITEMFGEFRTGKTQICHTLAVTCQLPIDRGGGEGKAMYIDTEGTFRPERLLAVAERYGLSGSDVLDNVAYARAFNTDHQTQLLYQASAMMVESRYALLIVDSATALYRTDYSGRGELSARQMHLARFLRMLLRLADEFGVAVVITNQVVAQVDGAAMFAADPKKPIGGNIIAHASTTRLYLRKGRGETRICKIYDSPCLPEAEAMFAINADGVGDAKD
Procedure, shortened: (§2)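 HeLa cells stably carrying DR-GFP (puromycin 2 µg/mL selection) were transiently transfected with I-SceI vector pCBASce for 24 h to induce DSBs. They were then treated with DMSO or compound at 10 or 20 µM for another 24 h. GFP-positive percentage was measured by flow cytometry as means±SD from three independent experiments.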

[3] = target: T1, DNA repair protein RAD51 homolog 1 (Homo sapiens); experiment: Inhibition of RAD51 (unknown origin) multimerization by gel filtration method
Procedure, shortened: (§3)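 Purified RAD51 (3.2 µg) preincubated with compound at 1:10 protein:compound molar ratio, 15 min at 37°C. Then 15 min in 50 mM triethanolamine-HCl pH 7.5, 0.5 mM Mg(OAc)2, 1 mM DTT, 2 mM ATP, 100 µg/ml BSA. Run on Superdex 200 PC 3.2/30 gel filtration in the same buffer. 50 µl fractions dot-blotted onto PVDF and probed with anti-RAD51 mAb 14B4.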

[4] = Cytotoxicity against human MCF10A cells assessed as growth inhibition after 4 days by XTT assay; assay type: cell-based; conditions: MCF-10A, 96 h
[5] = system: T98G; experiment: Cytotoxicity against human T98G cells assessed as growth inhibition after 4 days by XTT assay; assay type: functional, cell-based; conditions: 96 h; procedure, shortened: as §1
[6] = system: MDA-MB-231; experiment: Cytotoxicity against human MDA-MB-231 cells assessed as growth inhibition after 4 days by XTT assay; assay type: functional, cell-based; conditions: MDA-MB-231, 96 h; procedure, shortened: as §1
[7] = system: MCF7; experiment: Cytotoxicity against human MCF7 cells assessed as growth inhibition after 4 days by XTT assay; assay type: functional, cell-based; conditions: MCF7, 96 h; procedure, shortened: as §1
[8] = target: T1, DNA repair protein RAD51 homolog 1 (Homo sapiens); experiment: Inhibition of RAD51 in human HeLa cells expressing DR-GFP assessed as reduction of homologous recombination frequency after 24 hrs by I-SceI inducible gene conversion assay; assay type: cell-based; procedure, shortened: as §2
[9] = target: T1, DNA repair protein RAD51 homolog 1 (Homo sapiens); experiment: Inhibition of RAD51 (unknown origin) multimerization at 1:10 M ratio of protein to compound after 15 mins by gel filtration method; procedure, shortened: as §3
[10] = system: K562; experiment: Cytotoxicity against human K562 cells assessed as growth inhibition after 4 days by XTT assay; assay type: functional, cell-based; conditions: K562, 96 h
[11] = system: HeLa; experiment: Cytotoxicity against human HeLa cells assessed as growth inhibition after 4 days by XTT assay; assay type: functional, cell-based; conditions: 96 h
[12] = system: MDA-MB-361; experiment: Cytotoxicity against human MDA-MB-361 cells assessed as growth inhibition after 4 days by XTT assay; assay type: functional, cell-based; conditions: MDA-MB-361, 96 h; procedure, shortened: as §1
[13] = system: U2OS; experiment: Cytotoxicity against human U2OS cells assessed as growth inhibition after 4 days by XTT assay; assay type: functional, cell-based; conditions: 96 h; procedure, shortened: as §1
[14] = Selectivity ratio of IC50 for human MCF10A cells to IC50 for human T47D cells; assay type: ADME, cell-based, MCF-10A; conditions: MCF10A cells versus T47D cells
[15] = Selectivity ratio of IC50 for human MCF10A cells to IC50 for human T98G cells; assay type: ADME, cell-based, MCF-10A; conditions: MCF10A cells versus T98G cells
[16] = system: MDA-MB-435; experiment: Cytotoxicity against human MDA-MB-435 cells assessed as growth inhibition after 4 days by XTT assay; assay type: functional, cell-based; conditions: MDA-MB-435, 96 h; procedure, shortened: as §1
[17] = system: T47D; experiment: Cytotoxicity against human T47D cells assessed as growth inhibition after 4 days by XTT assay; assay type: functional, cell-based; conditions: 96 h
[18] = Cytotoxicity against human Hs578T cells assessed as growth inhibition after 4 days by XTT assay; assay type: functional, cell-based; conditions: Hs-578T, 96 h; procedure, shortened: as §1

| Compound | IC50 [1] [µM] | also measured |
| --- | --- | --- |
| O=S(=O)(Cc1ccc(C(F)(F)F)cc1)N1CCc2ccccc2[C@H]1c1c[nH]c2ccccc12 | 20.7 | – |
| O=S(=O)(Cc1ccc(F)cc1)N1CCc2ccccc2[C@@H]1c1c[nH]c2ccccc12 | 11.2 | – |
| O=S(=O)(Cc1ccccc1)N1CC=Cc2ccccc2[C@H]1c1c[nH]c2ccccc12 | > 50 | – |
| O=S(=O)(Cc1ccccc1)N1C=Cc2ccccc2C1c1c[nH]c2ccccc12 (racemic) | 14.8 | inhibition [2]: Active; inhibition [3]: Active |
| O=S(=O)(Cc1cccc(F)c1)N1CCc2ccccc2[C@H]1c1c[nH]c2ccccc12 | 17.2 | – |
| COc1nccc2c(C3c4ccccc4C=CN3S(=O)(=O)Cc3ccccc3)c[nH]c12 (racemic) | 6.3 | – |
| O=S(=O)(Cc1ccc(C(F)(F)F)cc1)N1CCc2ccccc2[C@@H]1c1c[nH]c2ccccc12 | 13.6 | – |
| Nc1ncc([C@@H]2c3ccccc3CCN2S(=O)(=O)Cc2ccccc2)s1 | > 25 | – |
| O=S(=O)(Cc1ccccc1)N1Cc2ccccc2[C@@H]1c1c[nH]c2ccccc12 | – | IC50 [4]: > 30 µM; IC50 [5]: 9.5 µM; IC50 [6]: 3.5 µM; IC50 [7]: 3.1 µM; inhibition [8]: Dose-dependent effect; inhibition [9]: Active; IC50 [10]: 3.6 µM; IC50 [11]: 3.6 µM; IC50 [12]: 4.5 µM; IC50 [13]: 4.7 µM; selectivity ratio [14]: > 4.8; selectivity ratio [15]: > 3.2; IC50 [16]: 4 µM; IC50 [17]: 6.3 µM; IC50 [18]: 4.9 µM |
| O=S(=O)(Cc1cccc(C(F)(F)F)c1)N1CCc2ccccc2[C@@H]1c1c[nH]c2ccccc12 | 11.1 | – |
| O=S(=O)(Cc1cccc(C(F)(F)F)c1)N1CCc2ccccc2[C@H]1c1c[nH]c2ccccc12 | 22.2 | – |
| O=S(=O)(Cc1ccccc1)N1CC=Cc2ccccc2[C@@H]1c1c[nH]c2ccccc12 | 14.7 | – |
| O=S(=O)(Cc1ccccc1)N1Cc2ccccc2[C@H]1c1c[nH]c2ccccc12 | > 12 | – |
| O=S(=O)(Cc1ccccc1C(F)(F)F)N1CCc2ccccc2[C@@H]1c1c[nH]c2ccccc12 | 14.8 | – |
| O=S(=O)(Cc1cccc(F)c1)N1CCc2ccccc2[C@@H]1c1c[nH]c2ccccc12 | 14.2 | – |
| O=S(=O)(Cc1ccccc1C(F)(F)F)N1CCc2ccccc2[C@H]1c1c[nH]c2ccccc12 | 16.7 | – |
| O=S(=O)(Cc1ccccc1)N1CCc2ccccc2[C@@H]1c1c[nH]c2ccccc12 | 11.7 | – |
| O=S(=O)(Cc1ccc(F)cc1)N1CCc2ccccc2[C@H]1c1c[nH]c2ccccc12 | 25.7 | – |
| O=S(=O)(Cc1ccccc1F)N1CCc2ccccc2[C@@H]1c1c[nH]c2ccccc12 | 12.7 | – |
| O=S(=O)(Cc1ccccc1)N1C=Cc2ccccc2C1c1c[nH]c2ncccc12 (racemic) | 6.2 | – |
| O=S(=O)(Cc1ccccc1)N1CCc2ccccc2[C@@H]1c1n[nH]c2ccccc12 | 9.5 | – |
| O=S(=O)(Cc1ccccc1)N1CCc2ccccc2[C@H]1c1c[nH]c2ccccc12 | 13.2 | – |
| COc1cc2c(C3c4ccccc4C=CN3S(=O)(=O)Cc3ccccc3)c[nH]c2cn1 (racemic) | 12.7 | – |
| O=S(=O)(Cc1ccccc1F)N1CCc2ccccc2[C@H]1c1c[nH]c2ccccc12 | 19.2 | – |
| O=S(=O)(Cc1ccccc1)N1CCc2ccccc2[C@H]1c1n[nH]c2ccccc12 | 14.3 | – |

— ChEMBL document CHEMBL3414530, “Synthesis, molecular modeling, and biological evaluation of novel RAD51 inhibitors” (Eur J Med Chem, 2015)
